As usually defined, the IC50 is the concentration needed to halve the response being measured. Lower therefore signals higher potency.

Consider one molecule from article PMC6447837 (Cancer Science, 2019).

One experiment deals with Aspc‐1. In words: MTT antiviability assay. In kind it is cell-based. The settings on record: Homo sapiens, ASPC1, 72 h. A general note: Formazan colour is commonly taken as a measure of viable cells.
Another experiment has as its system FOSL1. Kind of experiment: Western blot, FOSL1 expression in intact cells. In kind it is cell-based, human. The settings on record: 12 hours. (Immunoblotting shows a protein as a band on a membrane.)
In the next experiment the test system is Bxpc‐3 xenograft. Kind of experiment: Subcutaneous xenograft model. The settings on record: Bxpc‐3 model. It is filed as in vivo, NOD‐SCID mice. In outline:
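Female NOD‑SCID mice bearing s.c. right‑flank tumors (5 × 10⁶–1 × 10⁷ cells injected) were randomized at 100–200 mm³ (6–7 per group). They received test compound in 25% PEG400/5% DMSO/water by oral gavage once daily for 18 days, or vehicle. Tumors were measured by caliper every 3 days, with volume = length × width² × 0.5.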

The next experiment has as its system CFPAC. Kind of experiment: MTT antiviability assay. The settings on record: Homo sapiens, 72 h. It is filed as cell-based.
The subject of a further experiment is NCI‐N87. Kind of experiment: MTT antiviability assay. The settings on record: Homo sapiens, NCI-N87, 72 h. It is filed as cell-based.

As to `Cc1ccc(NC(=O)c2ccc(C)c(C(F)(F)F)c2)cc1C#Cc1nn(C2CCC(O)CC2)c2ncnc(N)c12` (stereo not shown) [LY‐1816, N‐(3‐((4‐amino‐1‐(4‐hydroxycyclohexyl)‐1H‐pyrazolo[3,4‐d]pyrimidin‐3‐yl)ethynyl)‐4‐methylphenyl)‐4‐methyl‐3‐(trifluoromethyl)benzamide], the half-inhibitory concentration (IC50) in the experiment on Aspc‐1 came to 0.054 ± 0.008 µM; in the experiment on CFPAC it was 0.096 ± 0.06 µM; in the experiment with NCI‐N87, 0.147 ± 0.044 µM. The FOSL1 expression result in the experiment with FOSL1 (10 PDAC cell lines) is on record as “downregulated the FOSL1 expression”; in the experiment on FOSL1 (HT29 and HCT116 cells), “relatively weak potency”. Besides, the “tumor‐inhibition rate” value in the experiment on Bxpc‐3 xenograft (40 mg/kg daily, orally, 18 days) is > 90%. Besides, in the experiment on Bxpc‐3 xenograft (LY‐1816 20 or 40 mg/kg/d p.o., dasatinib 40 mg/kg/d p.o., gemcitabine 80 mg/kg once a week), the antitumor activity result is recorded as “dose‐dependent tumor inhibitory activities”.
